One block for each compound: values may come before it.
How the values were obtained:
[1] = system: Rattus norvegicus; test: Delta BP refers to oral hypotensive activity of compound which is evaluated at 4 hr and 24 hr in restrained, normotensive conscious rats at a dose of 50 mg/kg; -11/-16; type: functional
Method in brief: (§1)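 Female Sprague-Dawley rats, normotensive, restrained in a towel. Blood pressure was read directly via chronic indwelling aortic cannulas exteriorized at the nape, before and 4 and 24 h after an oral dose suspended in carboxymethylcellulose (10 mL/kg). Values from two animals were averaged at each time; a mean change of at least 5 mmHg was taken as significant (p < 0.05).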

[2] = system: Rattus norvegicus; test: Delta BP refers to oral hypotensive activity of compound which is evaluated at 4 hr and 24 hr in restrained, normotensive conscious rats at a dose of 50 mg/kg; -17/-20; type: functional; method in brief: as §1
[3] = system: Rattus norvegicus; test: Delta BP refers to oral hypotensive activity of compound which is evaluated at 4 hr and 24 hr in restrained, normotensive conscious rats at a dose of 50 mg/kg; -16/-10; type: functional; conditions: dose 15 mg/kg, in the assay text read “dose of 15 mg/kg” for “dose of 50 mg/kg”; method in brief: as §1
[4] = system: Rattus norvegicus; test: Delta BP refers to oral hypotensive activity of compound which is evaluated at 4 hr and 24 hr in restrained, normotensive conscious rats at a dose of 50 mg/kg; -19/-19; type: functional; method in brief: as §1
[5] = target: T1, Adrenergic receptor alpha-1 (Rattus norvegicus, UniProt P15823+P23944+P43140); test: Compound was tested for the inhibition of [3H]prazosin binding […] adrenergic receptor of crude rat brain membrane.
T1 sequence (P15823 whole entry): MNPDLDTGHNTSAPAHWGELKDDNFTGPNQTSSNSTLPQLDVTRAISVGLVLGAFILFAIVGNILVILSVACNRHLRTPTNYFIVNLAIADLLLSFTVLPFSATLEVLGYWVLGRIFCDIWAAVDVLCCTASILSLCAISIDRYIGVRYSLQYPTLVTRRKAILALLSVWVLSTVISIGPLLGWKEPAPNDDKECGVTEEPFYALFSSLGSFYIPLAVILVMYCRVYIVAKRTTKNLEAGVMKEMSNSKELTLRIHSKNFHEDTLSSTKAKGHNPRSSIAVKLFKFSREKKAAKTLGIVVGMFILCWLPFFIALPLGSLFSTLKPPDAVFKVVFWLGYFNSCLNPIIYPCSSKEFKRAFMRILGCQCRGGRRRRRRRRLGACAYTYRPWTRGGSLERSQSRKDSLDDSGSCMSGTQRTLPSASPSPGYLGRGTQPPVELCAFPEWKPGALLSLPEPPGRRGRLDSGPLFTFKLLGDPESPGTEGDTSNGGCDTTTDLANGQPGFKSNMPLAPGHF
T1 sequence (P23944 whole entry): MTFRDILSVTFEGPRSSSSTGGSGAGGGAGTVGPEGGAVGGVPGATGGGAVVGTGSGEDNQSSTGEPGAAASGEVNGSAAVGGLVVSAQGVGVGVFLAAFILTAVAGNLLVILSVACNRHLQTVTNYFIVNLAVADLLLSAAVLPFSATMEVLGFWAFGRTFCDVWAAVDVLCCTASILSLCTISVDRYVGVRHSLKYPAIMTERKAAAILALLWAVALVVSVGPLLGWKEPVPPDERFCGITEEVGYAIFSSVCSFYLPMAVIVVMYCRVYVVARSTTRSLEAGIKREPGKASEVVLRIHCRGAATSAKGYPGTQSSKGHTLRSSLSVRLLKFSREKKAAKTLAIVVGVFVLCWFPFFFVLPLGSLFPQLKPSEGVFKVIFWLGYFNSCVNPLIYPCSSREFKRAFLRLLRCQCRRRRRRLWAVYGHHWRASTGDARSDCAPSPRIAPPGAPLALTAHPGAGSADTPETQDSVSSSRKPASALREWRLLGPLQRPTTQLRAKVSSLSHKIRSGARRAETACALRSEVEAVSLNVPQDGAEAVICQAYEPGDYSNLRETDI
T1 sequence (P43140 whole entry): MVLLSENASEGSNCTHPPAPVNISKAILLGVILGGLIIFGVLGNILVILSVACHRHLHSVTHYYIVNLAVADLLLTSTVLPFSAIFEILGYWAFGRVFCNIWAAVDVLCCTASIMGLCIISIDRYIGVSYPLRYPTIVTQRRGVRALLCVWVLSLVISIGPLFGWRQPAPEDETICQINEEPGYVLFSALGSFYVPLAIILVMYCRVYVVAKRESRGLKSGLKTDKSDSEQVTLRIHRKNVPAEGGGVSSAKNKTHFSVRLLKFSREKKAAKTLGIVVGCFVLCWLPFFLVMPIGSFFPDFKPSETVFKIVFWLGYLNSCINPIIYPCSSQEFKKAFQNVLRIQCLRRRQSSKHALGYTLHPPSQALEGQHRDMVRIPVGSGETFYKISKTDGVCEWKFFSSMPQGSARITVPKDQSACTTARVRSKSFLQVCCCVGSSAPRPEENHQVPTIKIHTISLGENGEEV

[6] = target: T2, Adrenergic receptor alpha-2 (Rattus norvegicus, UniProt P22086+P19328+P22909); test: Compound was tested for the inhibition of [3H]clonidine binding Alpha-2 adrenergic receptor of crude rat brain membrane
T2 sequence (P22086 whole entry): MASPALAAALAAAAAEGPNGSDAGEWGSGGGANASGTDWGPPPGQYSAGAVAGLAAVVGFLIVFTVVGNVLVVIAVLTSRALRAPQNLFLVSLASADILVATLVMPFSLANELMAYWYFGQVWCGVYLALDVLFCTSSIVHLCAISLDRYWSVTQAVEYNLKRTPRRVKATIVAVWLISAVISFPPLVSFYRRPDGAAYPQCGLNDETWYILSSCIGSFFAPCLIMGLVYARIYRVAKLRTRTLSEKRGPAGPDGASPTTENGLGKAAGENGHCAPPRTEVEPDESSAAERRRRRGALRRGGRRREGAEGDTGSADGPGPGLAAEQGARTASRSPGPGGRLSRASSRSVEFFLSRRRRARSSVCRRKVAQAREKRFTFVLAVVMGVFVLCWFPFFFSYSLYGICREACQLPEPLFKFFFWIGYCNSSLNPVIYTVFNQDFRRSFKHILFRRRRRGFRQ
T2 sequence (P19328 whole entry): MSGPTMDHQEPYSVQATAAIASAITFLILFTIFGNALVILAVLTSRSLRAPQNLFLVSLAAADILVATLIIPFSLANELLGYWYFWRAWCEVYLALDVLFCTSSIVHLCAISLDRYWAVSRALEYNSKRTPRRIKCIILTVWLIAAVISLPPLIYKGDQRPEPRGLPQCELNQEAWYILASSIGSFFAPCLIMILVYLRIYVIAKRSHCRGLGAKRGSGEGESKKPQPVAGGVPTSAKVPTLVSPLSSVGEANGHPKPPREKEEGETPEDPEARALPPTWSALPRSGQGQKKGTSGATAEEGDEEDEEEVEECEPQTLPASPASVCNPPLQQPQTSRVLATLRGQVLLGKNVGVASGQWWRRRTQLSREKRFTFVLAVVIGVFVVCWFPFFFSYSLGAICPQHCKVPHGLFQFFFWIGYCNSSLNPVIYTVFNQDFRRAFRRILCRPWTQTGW
T2 sequence (P22909 whole entry): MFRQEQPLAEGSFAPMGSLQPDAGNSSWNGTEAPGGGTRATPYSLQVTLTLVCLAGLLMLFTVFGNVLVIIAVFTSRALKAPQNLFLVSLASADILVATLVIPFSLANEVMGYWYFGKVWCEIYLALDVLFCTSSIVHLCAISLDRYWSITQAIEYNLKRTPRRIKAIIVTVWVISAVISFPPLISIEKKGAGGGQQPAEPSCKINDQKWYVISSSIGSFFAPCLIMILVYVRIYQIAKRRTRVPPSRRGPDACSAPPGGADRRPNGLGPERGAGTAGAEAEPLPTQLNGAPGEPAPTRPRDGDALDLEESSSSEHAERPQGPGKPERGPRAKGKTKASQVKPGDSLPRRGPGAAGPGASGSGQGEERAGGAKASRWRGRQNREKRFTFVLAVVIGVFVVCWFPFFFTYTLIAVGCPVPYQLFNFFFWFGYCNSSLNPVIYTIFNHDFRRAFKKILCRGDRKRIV

[7] = system: Rattus norvegicus; test: Delta BP refers to oral hypotensive activity of compound which is evaluated at 4 hr and 24 hr in restrained, normotensive conscious rats at a dose of 50 mg/kg; 1/0; type: functional; method in brief: as §1
[8] = system: Rattus norvegicus; test: Delta BP refers to oral hypotensive activity of compound which is evaluated at 4 hr and 24 hr in restrained, normotensive conscious rats at a dose of 50 mg/kg; -17/-9; type: functional; method in brief: as §1
[9] = system: Rattus norvegicus; test: Delta BP refers to oral hypotensive activity of compound which is evaluated at 4 hr and 24 hr in restrained, normotensive conscious rats at a dose of 50 mg/kg; -13/-10; type: functional; method in brief: as §1
[10] = system: Rattus norvegicus; test: Delta BP refers to oral hypotensive activity of compound which is evaluated at 4 hr and 24 hr in restrained, normotensive conscious rats at a dose of 50 mg/kg; -24/-5; type: functional; method in brief: as §1

SMILES: COc1cc2c(cc1OC)C(C)(CCCN1CCN(c3ccccn3)CC1)OCC2 (stereo not given)
- Delta blood pressure [1]: -11 mmHg

SMILES: COc1cc2c(cc1OC)C(CCN1CCN(c3ccccc3C)CC1)OC(C)(C)C2 (stereo not given)
- Delta blood pressure [2]: -17 mmHg

SMILES: COc1cc2c(cc1OC)C(CCCN1CCN(c3ccccc3)CC1)(c1ccc(F)cc1)OCC2 (stereo not given)
- Delta blood pressure [3]: -16 mmHg
- Delta blood pressure [4]: -19 mmHg

- Ki [5]: 4 nM
- Ki [6]: 307 nM
SMILES: COc1cc2c(cc1OC)C(CCN1CCN(c3ccc(F)cc3)CC1)OCCC2 (stereo not given)

SMILES: COc1cc2c(cc1OC)C(CCN1CCN(c3cccc(Cl)c3)CC1)OCC2 (stereo not given)
- Delta blood pressure [7]: 1 mmHg

SMILES: COc1cc2c(cc1OC)C(C)(CCN1CCN(c3ccccc3)CC1)OCC2 (stereo not given)
- Delta blood pressure [8]: -17 mmHg

SMILES: COc1cc2c(cc1OC)C(CCN1CCN(c3ccccc3)CC1)OCC2 (stereo not given)
- Delta blood pressure [9]: -13 mmHg

SMILES: COc1cc2c(cc1OC)C(CN1CCN(c3ccccc3C)CC1)OCC2 (stereo not given)
- Delta blood pressure [10]: -24 mmHg
